Calls of active or inactive are those of the source. The rule behind the calls is not given here.
Columns and labels:
[1] = molecular target: T1, Neutrophil elastase (Homo sapiens) (UniProt P08246); assay: Second order rate constant for inhibition of Human leukocyte elastase (major diastereomeric pair of enantiomer)
T1 sequence (whole entry): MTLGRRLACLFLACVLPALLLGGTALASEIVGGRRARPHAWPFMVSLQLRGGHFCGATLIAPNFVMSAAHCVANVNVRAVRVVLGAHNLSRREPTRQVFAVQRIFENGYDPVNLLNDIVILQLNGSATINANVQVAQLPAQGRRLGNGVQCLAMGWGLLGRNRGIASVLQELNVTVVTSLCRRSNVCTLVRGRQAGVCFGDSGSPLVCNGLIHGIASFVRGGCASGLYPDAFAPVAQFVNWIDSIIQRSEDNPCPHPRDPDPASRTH
Summary of the method: (§1)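 Human leukocyte elastase (20 μM stock in pH 5.0 acetate buffer) incubated with inhibitor added from DMSO stock in 0.1 M HEPES pH 7.2, 25 °C. Aliquots withdrawn at intervals are diluted into HEPES containing MeO-Suc-Ala-Ala-Pro-Val-p-NA, and initial rates are followed at 410 nm over 60 s against control incubations. k_obs comes from plots of v/v0 versus time (Kitz–Wilson incubation method).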

[2] = molecular target: T1, Neutrophil elastase (Homo sapiens); assay: Second order rate constant for inhibition of Human leukocyte elastase (minor diastereomeric pair of enantiomer); summary of the method: as §1
[3] = molecular target: T1, Neutrophil elastase (Homo sapiens); assay: Second order rate constant for inhibition of Human leukocyte elastase (minor diastereomeric pair of enantiomer); NI=no inhibition; summary of the method: as §1
[4] = molecular target: T1, Neutrophil elastase (Homo sapiens); assay: Second order rate constant for inhibition of Human leukocyte elastase (major diastereomeric 2 pairs of enantiomer); summary of the method: as §1

Structure (SMILES) | k obs / 1 [1] | further results
CCOC(=O)C(OC(=O)c1ccc(OC)cc1)N1CC(CC)(CC)C1=O (stereo unspecified) | 10.7 1/M 1/s | –
CCC1(CC)C(=O)N(COC(=O)Nc2ccc(OC)cc2)C1S(=O)(=O)c1ccccc1 (stereo unspecified) | 100 1/M 1/s | –
CCC1(CC)C(=O)N(C2OC(=O)N(Cc3ccccc3)C2=O)C1S(=O)(=O)c1ccccc1 (stereo unspecified) | 68.5 1/M 1/s | k obs / 1 [2]: 51 1/M 1/s
CCOC(=O)C(OC(=O)c1ccc(OC)cc1)N1C(=O)C(CC)(CC)C1Sc1nc2ccccc2o1 (stereo unspecified) | 12.9 1/M 1/s | –
CCC1(CC)C(=O)N(C2OC(=O)N(Cc3ccccc3)C2=O)C1Oc1ccccc1 (stereo unspecified) | 115 1/M 1/s | k obs / 1 [2]: 144 1/M 1/s
CCC1(CC)C(=O)N(C2OC(=O)N(C(=O)[n+]3ccc(OC)cc3)C2=O)C1S(=O)(=O)c1ccccc1 (stereo unspecified) | 43.2 1/M 1/s | k obs / 1 [2]: 49.7 1/M 1/s
CCOC(=O)C(OC(=O)NC(=O)[n+]1ccccc1C(=O)OC)N1C(=O)C(CC)(CC)C1S(=O)(=O)c1ccccc1 (stereo unspecified) | 26.6 1/M 1/s | k obs / 1 [3]: inactive
CCOC(=O)C(OC(=O)NCc1ccccc1)N1C(=O)C(CC)(CC)C1Oc1ccccc1 (stereo unspecified) | 38.2 1/M 1/s | –
CCC1(CC)C(=O)N(C2OC(=O)N(c3ccc(C)cc3)C2=O)C1Sc1nc2ccccc2o1 (stereo unspecified) | – | k obs / 1 [4]: 80 1/M 1/s
CCC1(CC)CN(C2OC(=O)N(Cc3ccccc3)C2=O)C1=O (stereo unspecified) | 23.9 1/M 1/s | –
CCC1(CC)C(=O)N(C(=O)NCc2ccccc2)C1Oc1ccc(C(=O)O)cc1 (stereo unspecified) | 1500 1/M 1/s | –
CCOC(=O)C(OC(=O)c1ccc(OC)cc1)N1C(=O)C(CC)(CC)C1S(=O)(=O)c1ccccc1 (stereo unspecified) | – | k obs / 1 [4]: 24.4 1/M 1/s

Source: ChEMBL document CHEMBL1140332, “Design, synthesis, and enzymatic evaluation of N1-acyloxyalkyl- and N1-oxazolidin-2,4-dion-5-yl-substituted beta-lactams as novel inhibitors of human leukocyte elastase” (J Med Chem, 2005)
